Measured values from ChEMBL document CHEMBL4725348, “Rational Design and Evaluation of 6-(Pyrimidin-2-ylamino)-3,4-dihydroquinoxalin-2(1H)-ones as Polypharmacological Inhibitors of BET and Kinases” (J Med Chem, 2020).
pIC50: −log10 of the molar value.

Legend:
[1] = target: Cyclin-dependent kinase 1 (Homo sapiens) (UniProt P06493); assay: Inhibition of human CDK1 at 1 uM by kinome scan method relative to control
Outline: (§1)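 Eurofins DiscoveRx diversity kinase panel run at 1 µM. Inhibition values are means of at least two independent experiments.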

[2] = AUC (0 to t) in ICR mouse at 3 mg/kg, ip and measured up to 24 hrs by TQ-S triple quadrupole mass spectrometric method; type: ADME, organism-based; set-up: route intraperitoneal, dose 3 mg/kg, time <=24; settings: in vivo
Outline: (§2)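 Male ICR mice (20 - 22 g, n = 3) dosed intraperitoneally, compound at 1 mg/mL in 1%DMSO/0.5%HPMC (5/95, v/v). EDTA plasma collected 0.25–24 h. 10 µL plasma treated with methanol:acetonitrile (1:1) containing internal standard, then centrifuged. LC-MS/MS on C18 UPLC. Parameters derived from composite mean plasma concentration-time data; Cmax is the maximum observed concentration and Tmax the time it is reached.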

[3] = target: Bromodomain-containing protein 2 (Homo sapiens) (UniProt P25440); assay: Inhibition of His6-tagged BRD2 bromodomain 1 (unknown origin) expressed in Escherichia coli Bl21(DE3) cells at 1 uM incubated for 4 hrs by FP assay relative to control
Chain of Bromodomain-containing protein 2 (Homo sapiens) (P25440 whole entry, looked up): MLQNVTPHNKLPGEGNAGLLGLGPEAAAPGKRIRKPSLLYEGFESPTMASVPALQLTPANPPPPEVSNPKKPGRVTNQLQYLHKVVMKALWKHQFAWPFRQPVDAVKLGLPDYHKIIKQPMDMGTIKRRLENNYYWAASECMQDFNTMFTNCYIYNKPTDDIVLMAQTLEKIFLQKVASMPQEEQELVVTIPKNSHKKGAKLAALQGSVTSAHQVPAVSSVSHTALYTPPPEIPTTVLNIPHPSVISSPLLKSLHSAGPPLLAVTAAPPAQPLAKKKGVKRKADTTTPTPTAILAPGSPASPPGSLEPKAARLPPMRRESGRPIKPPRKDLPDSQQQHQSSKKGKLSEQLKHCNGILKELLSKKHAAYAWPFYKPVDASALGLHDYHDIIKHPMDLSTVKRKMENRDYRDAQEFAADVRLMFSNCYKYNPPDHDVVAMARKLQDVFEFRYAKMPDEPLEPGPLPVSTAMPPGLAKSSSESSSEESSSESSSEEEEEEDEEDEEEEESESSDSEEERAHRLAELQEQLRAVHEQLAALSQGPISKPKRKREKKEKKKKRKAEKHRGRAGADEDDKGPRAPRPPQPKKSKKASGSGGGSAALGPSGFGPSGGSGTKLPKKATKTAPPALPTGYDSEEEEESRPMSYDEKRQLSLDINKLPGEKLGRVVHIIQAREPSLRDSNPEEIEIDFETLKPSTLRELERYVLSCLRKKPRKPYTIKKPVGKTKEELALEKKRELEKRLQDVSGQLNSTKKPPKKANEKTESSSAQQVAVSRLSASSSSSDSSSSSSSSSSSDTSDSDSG
Outline: (§3)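 Fluorescence polarization. Purified bromodomain (His6 tag removed with TEV, size-exclusion purified) equilibrated with fluorescent ligand. Compound or DMSO (2‰ final) then added and left 4 h at room temperature in the dark. Anisotropy read at ex 485/em 530 nm. IC50 values are means of at least two independent experiments; single-point inhibition tested at the listed concentration.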

[4] = target: T1, Bromodomain-containing protein 4 (Homo sapiens, UniProt O60885); assay: Inhibition of His6-tagged BRD4 bromodomain 1 (unknown origin) expressed in Escherichia coli Bl21(DE3) cells incubated for 4 hrs by FP assay; outline: as §3
[5] = Tmax in ICR mouse at 3 mg/kg, ip and measured up to 24 hrs by TQ-S triple quadrupole mass spectrometric method; type: ADME, organism-based; settings: in vivo; outline: as §2
[6] = target: Bromodomain-containing protein 2 (Homo sapiens) (UniProt P25440); assay: Inhibition of His6-tagged BRD2 bromodomain 2 (unknown origin) expressed in Escherichia coli Bl21(DE3) cells at 1 uM incubated for 4 hrs by FP assay relative to control; outline: as §3
[7] = target: T2, Cyclin-dependent kinase 9 (Homo sapiens, UniProt P50750); assay: Inhibition of CDK9 in human HCT-116 cells assessed as reduction in phosphorylation of […] protein expression at 50 to 500 nM after 24 hrs by Western blot analysis; type: cell-based; settings: dose nM 50-500, time 24.0 hrs
T2 sequence (P50750 whole entry): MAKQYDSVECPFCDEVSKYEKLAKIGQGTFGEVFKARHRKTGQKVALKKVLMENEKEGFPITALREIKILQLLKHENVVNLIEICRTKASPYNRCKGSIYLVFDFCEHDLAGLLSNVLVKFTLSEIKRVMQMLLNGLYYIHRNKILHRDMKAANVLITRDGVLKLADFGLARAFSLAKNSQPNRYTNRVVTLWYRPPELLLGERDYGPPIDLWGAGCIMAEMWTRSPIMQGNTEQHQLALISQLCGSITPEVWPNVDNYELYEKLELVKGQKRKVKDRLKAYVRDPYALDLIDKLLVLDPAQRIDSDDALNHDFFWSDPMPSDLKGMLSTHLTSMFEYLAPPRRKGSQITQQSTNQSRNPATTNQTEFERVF
Outline: (§4)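 HCT-116 cells plated 24 h, then treated 24 h at 0, 50, 100, 250 or 500 nM. Lysates immunoblotted for p-AR and p-RNA Pol II CTD with GAPDH as loading control; bands quantified and normalized.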

[8] = Cmax in ICR mouse at 3 mg/kg, ip and measured up to 24 hrs by TQ-S triple quadrupole mass spectrometric method; type: ADME, organism-based; set-up: route intraperitoneal, dose 3 mg/kg, time <=24; settings: in vivo; outline: as §2
[9] = target: T2, Cyclin-dependent kinase 9; assay: Inhibition of human CDK9 by mobility shift assay relative to control
Outline: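 Recombinant CDK9 incubated with compound and CTD3 peptide substrate. Activity read by Caliper mobility-shift; Dinaciclib served as positive control. IC50 values are means of at least two independent experiments.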

[10] = target: T3, Cyclin-dependent kinase 2 (Homo sapiens, UniProt P24941); assay: Inhibition of human CDK2 by kinome scan method
[11] = target: T2, Cyclin-dependent kinase 9; assay: Inhibition of CDK9 in human HCT-116 cells assessed as reduction in phosphorylation of AR protein expression at 50 to 500 nM after 24 hrs by Western blot analysis; type: cell-based; settings: dose nM 50-500, time 24.0 hrs; outline: as §4
[12] = target: T1, Bromodomain-containing protein 4; assay: Inhibition of His6-tagged BRD4 bromodomain 2 (unknown origin) expressed in Escherichia coli Bl21(DE3) cells at 1 uM incubated for 4 hrs by FP assay relative to control; outline: as §3
[13] = target: T3, Cyclin-dependent kinase 2; assay: Inhibition of human CDK2 at 1 uM by kinome scan method relative to control; outline: as §1
[14] = organism: Homo sapiens; assay: Selectivity ratio of IC50 for inhibition of human CDK2 to IC50 for inhibition of human CDK9
[15] = Elimination rate constant in ICR mouse at 3 mg/kg, ip and measured up to 24 hrs by TQ-S triple quadrupole mass spectrometric method; type: ADME, organism-based; settings: in vivo; outline: as §2
[16] = AUC (0 to infinity) in ICR mouse at 3 mg/kg, ip and measured up to 24 hrs by TQ-S triple quadrupole mass spectrometric method; type: ADME, organism-based; set-up: route intraperitoneal, dose 3 mg/kg, time <=24; settings: in vivo; outline: as §2
[17] = Half life in ICR mouse at 3 mg/kg, ip and measured up to 24 hrs by TQ-S triple quadrupole mass spectrometric method; type: ADME, organism-based; settings: in vivo; outline: as §2

Chain of Cyclin-dependent kinase 1 (Homo sapiens) (P06493 whole entry, looked up): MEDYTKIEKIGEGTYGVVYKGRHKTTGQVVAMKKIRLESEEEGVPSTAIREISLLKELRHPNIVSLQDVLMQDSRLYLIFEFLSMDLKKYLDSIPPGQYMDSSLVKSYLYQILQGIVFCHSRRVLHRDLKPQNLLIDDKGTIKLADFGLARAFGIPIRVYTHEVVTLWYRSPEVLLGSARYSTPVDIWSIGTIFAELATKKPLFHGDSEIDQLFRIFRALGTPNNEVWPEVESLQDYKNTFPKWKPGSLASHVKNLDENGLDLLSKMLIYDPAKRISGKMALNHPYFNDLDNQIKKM

- inhibition [1]: 90%
- AUC(0-t) at 24 h [2]: 757 ng·h/mL
- inhibition [3]: < 12%
- pIC50 [4]: 7.90
- Tmax [5]: 11.6 min
- inhibition [6]: < 12%
- inhibition [7]: Dose-dependent effect
- Cmax [8]: 1370 ng/mL
- pIC50 [9]: 7.65
- pIC50 [10]: 6.77
- inhibition [11]: Dose-dependent effect
- inhibition [12]: < 12%
- inhibition [13]: 90%
- Ratio IC50 [14]: 8
- k el at 24 h [15]: 0.000403 s⁻¹
- AUC(0-inf) [16]: 759 ng·h/mL
- half-life [17]: 28.8 min
Structure (SMILES): CC(C)N1c2cc(Nc3nccc(-c4cncc5ccccc45)n3)ccc2N(C)C(=O)[C@H]1C
